According to ChEMBL document CHEMBL1154130, “Synthesis and biological activities of thio-avarol derivatives” (J Nat Prod, 2008):
Converted amounts (≈) assume the structure as drawn. The source made the active and inactive calls. The rule behind the calls is not given here.

Columns and labels:
[1] = system: Radical scavenging activity; assay: Antioxidant activity assessed as DPPH radical scavenging activity; assay type: functional
Summary of the method: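 Compounds were tested in MeOH at 5, 10, 20, 50 and 100 µM with DPPH at 0.1 mM final. Absorbance at 517 nm was read after 30 min. Percent radical inhibition was plotted to give the IC50, the concentration scavenging 50% of DPPH. Trolox was the positive control.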

Bacillus spizizenii = assay: Antimicrobial activity against Bacillus subtilis subsp. spizizenii DMS 347 after 48 hrs by serial dilution method; assay type: functional
Summary of the method: (§1)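 Bacteria grown as liquid cultures in nutrient broth at 37 °C. […] Growth was scored after 48 h of incubation.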

Micrococcus luteus = assay: Antimicrobial activity against Micrococcus luteus DMS 348 after 48 hrs by serial dilution method; assay type: functional; summary of the method: as §1
Saccharomyces cerevisiae = assay: Antimicrobial activity against Saccharomyces cerevisiae DMS 70449 after 48 hrs by serial dilution method; assay type: functional
Escherichia coli = assay: Antimicrobial activity against Escherichia coli DSM 498 after 48 hrs by serial dilution method; assay type: functional, organism-based; summary of the method: as §1
Artemia salina = assay: Toxicity against Artemia salina after 24 hrs; assay type: organism-based; conditions: in vivo
Summary of the method: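 Freshly hatched Artemia salina larvae (10 per test) in 5 mL artificial seawater; compounds dissolved in DMSO, tested at final 100, 10 and 1 ppm, in triplicate. Surviving shrimps counted after 24 h; LD50 with 95% confidence intervals by Finney probit analysis, reported in ppm.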

[2] = target: Acetylcholinesterase (Homo sapiens) (UniProt P22303)
Acetylcholinesterase (Homo sapiens), sequence (P22303 whole entry): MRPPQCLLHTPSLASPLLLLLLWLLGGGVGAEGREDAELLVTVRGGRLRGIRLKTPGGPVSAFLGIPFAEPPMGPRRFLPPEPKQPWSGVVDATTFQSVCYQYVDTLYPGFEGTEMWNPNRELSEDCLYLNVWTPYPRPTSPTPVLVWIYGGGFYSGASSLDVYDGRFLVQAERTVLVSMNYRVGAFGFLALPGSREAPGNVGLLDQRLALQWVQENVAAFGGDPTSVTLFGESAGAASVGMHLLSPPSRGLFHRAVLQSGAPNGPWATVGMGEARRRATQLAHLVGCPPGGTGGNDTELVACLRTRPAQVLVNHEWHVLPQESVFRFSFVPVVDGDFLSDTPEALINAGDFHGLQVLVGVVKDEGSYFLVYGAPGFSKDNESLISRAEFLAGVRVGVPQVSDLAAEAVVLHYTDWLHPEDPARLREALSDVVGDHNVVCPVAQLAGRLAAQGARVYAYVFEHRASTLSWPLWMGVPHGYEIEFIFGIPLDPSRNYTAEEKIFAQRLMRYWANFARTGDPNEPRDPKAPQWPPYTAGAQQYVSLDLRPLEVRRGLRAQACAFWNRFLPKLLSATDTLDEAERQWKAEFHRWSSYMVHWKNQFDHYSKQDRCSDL

Compound	IC50 ([1]; read-out: IC50)	MIC (Bacillus spizizenii)	MIC (Micrococcus luteus)	MIC (Saccharomyces cerevisiae)	Activity (Escherichia coli)	LC50 (Artemia salina)	MIC [2]	MIC (Bacillus spizizenii; DMS 347, 48 h)	MIC (Micrococcus luteus; DMS 348, 48 h)	IC50 [1]	MIC (Saccharomyces cerevisiae; DMS 70449, 48 h)
CC1=CCC[C@H]2[C@](C)(Cc3cc(O)c(Sc4nc5ccccc5s4)cc3O)[C@@H](C)CC[C@]12C	31.2 µM	inactive	inactive	inactive	inactive	Not Active	> 10 µg				
CC1=CCC[C@H]2[C@](C)(Cc3cc(O)ccc3O)[C@@H](C)CC[C@]12C [AVAROL]	18 µM			inactive	inactive	0.18 ppm	10 µg	25 µg/mL (≈ 79.5 µM)	10 µg/mL (≈ 31.8 µM)		
CC1=CCC[C@H]2[C@](C)(CC3=CC(O)C(S[C@H]4CC[C@@]5(C)C(=CC[C@H]6[C@@H]7CC[C@H]([C@H](C)CCCC(C)C)[C@@]7(C)CC[C@@H]65)C4)=CC3O)[C@@H](C)CC[C@]12C (stereo partly specified)	71.4 µM					Not Active					
NYSTATIN				100 µg/mL							
CC1=CCC[C@H]2[C@](C)(Cc3cc(O)cc(Sc4cccc(C(=O)O)c4)c3O)[C@@H](C)CC[C@]12C	31.8 µM			inactive	inactive	14.73 ppm	1 µg	10 µg/mL (≈ 21.4 µM)	10 µg/mL (≈ 21.4 µM)		
CC1=CCC[C@H]2[C@](C)(Cc3cc(O)c(SC(C)C(=O)O)cc3O)[C@@H](C)CC[C@]12C (stereo partly specified)	35.3 µM		inactive	inactive	inactive	> 50 ppm	1 µg	10 µg/mL (≈ 23.9 µM)			
CC1=CCC[C@H]2[C@](C)(CC3=CC(=O)C=CC3=O)[C@@H](C)CC[C@]12C [AVARONE]	32.1 µM			inactive	inactive	0.14 ppm	1 µg	10 µg/mL (≈ 32 µM)	1 µg/mL (≈ 3.2 µM)		
CC1=CCC[C@H]2[C@](C)(CC3=CC(=O)C(S[C@H]4CC[C@@]5(C)C(=CC[C@H]6[C@@H]7CC[C@H]([C@H](C)CCCC(C)C)[C@@]7(C)CC[C@@H]65)C4)=CC3=O)[C@@H](C)CC[C@]12C		inactive	inactive	inactive	inactive	Not Active	> 10 µg			Not Active	
CC1=CCC[C@H]2[C@](C)(CC3=CC(O)C(S[C@H]4CC[C@@]5(C)C(=CC[C@H]6[C@@H]7CC[C@H]([C@H](C)CCCC(C)C)[C@@]7(C)CC[C@@H]65)C4)=C(S[C@H]4CC[C@@]5(C)C(=CC[C@H]6[C@@H]7CC[C@H]([C@H](C)CCCC(C)C)[C@@]7(C)CC[C@@H]65)C4)C3O)[C@@H](C)CC[C@]12C (stereo partly specified)	41.5 µM	inactive	inactive	inactive	inactive	Not Active	> 10 µg				
GENTAMICIN		1 µg/mL	10 µg/mL								
CC1=CCC[C@H]2[C@](C)(Cc3cc(O)cc(SC(C)C(=O)O)c3O)[C@@H](C)CC[C@]12C (stereo partly specified)	34.6 µM		inactive	inactive	inactive	27.25 ppm	1 µg	10 µg/mL (≈ 23.9 µM)			
CC1=CCC[C@H]2[C@](C)(Cc3cc(O)cc(Sc4nc5ccccc5s4)c3O)[C@@H](C)CC[C@]12C	29.5 µM	inactive			inactive	Not Active	10 µg		0.01 µg/mL (≈ 0.0208 µM)		100 µg/mL (≈ 208 µM)
Cc1c(C)c2c(c(C)c1O)CCC(C)(C(=O)O)O2 (stereo unspecified) [TROLOX]	25.8 µM										
CC1=CCC[C@H]2[C@](C)(Cc3cc(O)cc(Sc4ccccc4CO)c3O)[C@@H](C)CC[C@]12C	25.3 µM	inactive	inactive	inactive	inactive	> 50 ppm	10 µg				
